Test results taken from article PMC3139720 (Proteins, 2011).
Several values for one entry are separate records, joined by “and”; a condition that tells them apart may be missing. Identical values can stand only once. Like-named read-outs stand apart in the source and are kept apart here. Marks after values point to notes of the source that are not given here.

Assays:
physchem = details: apparent pKa of L-GSH
[1] = Practical properties of thiol-reactive probes; format: physicochemical; details: data not shown
[2] = reaction of ABD with L-GSH; for Ea/R: Arrhenius fit
[3] = Thermal unfolding monitored by circular dichroism at 222 nm; format: physicochemical; details: pH 7, CD signal at 222 nm, fit of Eq. 1
Summary of the method: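 His-tagged variants, Ni-affinity purified and buffer-exchanged. Protein at 3 μM in 25 mM potassium phosphate, 100 mM KCl, pH 7. CD signal at 222 nm recorded as a function of temperature. Apparent Tm obtained by fitting Eq. 1.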

[4] = fQCR: ABD labeling of a single buried cysteine over a temperature gradient; format: physicochemical
Summary of the method: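 Purified single-buried-cysteine variant at 5-10 μM in 25 mM potassium phosphate, 100 mM KCl, pH 7, with TCEP. Final ABD at least 10-fold over protein. Parallel reactions run across a gradient thermocycler and quenched after fixed Δt by rapid cooling or acid. Fluorescence relative to RFUmax (400-2000 μM ABD) gives fractional labeling. Probe-concentration slices test EX2. ΔCp fixed at 3.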

[5] = fQCR ligand binding: RBP.A188C in absence and presence of D-ribose; details: for Δ^apoGU: absence of ligand; for Tm / ΔHm: free energy profile; for Kd: ligand ribose, from ΔΔGU (Eq. 17)
Summary of the method: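 RBP.A188C at 5 μM with 400 μM ABD and 50 μM TCEP (final) in 25 mM potassium phosphate, 100 mM KCl, pH 7, without or with 20 μM ligand. Samples incubated 10 min across a gradient thermocycler, then fluorescence read at 30°C (ex 405, em 465 nm). Fractional labeling converted to free-energy profiles. KD derived versus temperature and free ligand concentration via Eq. 17.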

[6] = absence of ribose (Fig. 6B inset)
[7] = presence of 20 μM ribose (Fig. 6B inset)
[8] = Δt 300 s, [ABD] 500 μM, PHERAstar FS microplate reader (Fig. 7)

N[C@@H](CCC(=O)N[C@@H](CS)C(=O)NCC(=O)O)C(=O)O [L-GSH, reduced glutathione]
pKa (physchem): 8.03 ± 0.01

CCN(CC)c1ccc2c(C)c(-c3ccc(N4C(=O)C=CC4=O)cc3)c(=O)oc2c1 [CPM, N-[4-(7-diethylamino-4-methyl-3-coumarinyl)phenyl]maleimide]
solubility [1]: limited
spontaneous hydrolysis [1]: high rate of spontaneous hydrolysis that is strongly temperature dependent

NS(=O)(=O)c1ccc(F)c2nonc12 [ABD, 4-(aminosulfonyl)-7-fluoro-2,1,3-benzoxadiazole]
lnA, average value and standard error ([2]; over pH 6-8.5): 27.3 ± 0.3
Ea/R ([2]; pH 6 (by order of symbols)): -9300 ± 200 K
Ea/R ([2]; pH 7 (by order of symbols)): -8300 ± 200 K
Ea/R ([2]; pH 8 (by order of symbols)): -7800 ± 200 K
Ea/R ([2]; pH 8.5 (by order of symbols)): -7400 ± 200 K

B1: RBP.L61C: E. coli ribose-binding protein variant engineered to contain a single, buried cysteine (L61C), C-terminal … tag (protein, UniProt P02925 26-296, looked up, variant L61C)
Ribose import binding protein …: KDTIALVVSTLNNPFFVSLKDGAQKEADKLGYNLVVLDSQNNPAKELANVQDLTVRGTKICLINPTDSDAVGNAVKMANQANIPVITLDRQATKGEVVSHIASDNVLGGKIAGDYIAKKAGEGAKVIELQGIAGTSAARERGEGFQQAVAAHKFNVLASQPADFDRIKGLNVMQNLLTAHPDVQAVFAQNDEMALGALRALQTAGKSDVMVVGFDGTPDGEKAVNDGKLAATIAQLPDQIGAKGVETADKVLKGEKVQAKYPVDLKLVVKQ
modifications: C-terminal … tag
apparent Tm [3]: 53 ± 1 °C
Tm ([4]; summary line, quantified graphically): 53 ± 1 ^c °C
~kclose at Tm ([4]; Δt 300 s, [ABD] 100 μM): < 2 × 10^-2 ^e s^-1
~kclose at Tm ([4]; Δt 300 s, [ABD] 200 μM): < 2 × 10^-2 ^e s^-1
~kclose at Tm ([4]; Δt 300 s, [ABD] 400 μM): < 2 × 10^-2 ^e s^-1
Tm ([4]; Δt 300 s, [ABD] 400 μM, quantified graphically (non-EX2)): 53 ± 1 ^c °C
~kclose at Tm ([4]; Δt 300 s, [ABD] 600 μM): < 2 × 10^-2 ^e s^-1
Tm ([4]; Δt 300 s, [ABD] 600 μM, quantified graphically (non-EX2)): 53 ± 1 ^c °C
~kclose at Tm ([4]; Δt 300 s, [ABD] 800 μM): < 2 × 10^-2 ^e s^-1
Tm ([4]; Δt 300 s, [ABD] 800 μM, quantified graphically (non-EX2)): 53 ± 1 ^c °C
~kclose at Tm ([4]; Δt 300 s, [ABD] 1200 μM): < 2 × 10^-2 ^e s^-1
Tm ([4]; Δt 300 s, [ABD] 1200 μM, quantified graphically (non-EX2)): 53 ± 1 ^c °C

B2: RBP.A188C: E. coli ribose-binding protein variant engineered to contain a single, buried cysteine (A188C), C-terminal … tag (protein, UniProt P02925 26-296, looked up, variant A188C)
Ribose import binding protein …: KDTIALVVSTLNNPFFVSLKDGAQKEADKLGYNLVVLDSQNNPAKELANVQDLTVRGTKILLINPTDSDAVGNAVKMANQANIPVITLDRQATKGEVVSHIASDNVLGGKIAGDYIAKKAGEGAKVIELQGIAGTSAARERGEGFQQAVAAHKFNVLASQPADFDRIKGLNVMQNLLTAHPDVQAVFCQNDEMALGALRALQTAGKSDVMVVGFDGTPDGEKAVNDGKLAATIAQLPDQIGAKGVETADKVLKGEKVQAKYPVDLKLVVKQ
modifications: C-terminal … tag
Δ^apoGU ([5]; 46 °C): 3.7 kcal/mol
Δ^apoGU ([5]; 48 °C): 3.0 kcal/mol
Δ^apoGU ([5]; 50 °C): 2.3 kcal/mol
Δ^apoGU ([5]; 52 °C): 1.6 kcal/mol
Δ^apoGU ([5]; 54 °C): 0.9 kcal/mol
Δ^apoGU ([5]; 56 °C): 0.1 kcal/mol
Tm [5, 6]: 57 ± 1 °C
ΔHm [5, 6]: 138 ± 1 kcal/mol
Tm [5, 7]: 59 ± 1 °C
ΔHm [5, 7]: 160 ± 8 kcal/mol
Kd ([5]; 46 °C): 1200 nM
Kd ([5]; 48 °C): 1400 nM
Kd ([5]; 50 °C): 1700 nM
Kd ([5]; 52 °C): 2000 nM
Kd ([5]; 54 °C): 2300 nM
Kd ([5]; 56 °C): 2700 nM
apparent Tm [3]: 56 ± 1 °C
Ea/R ([4]; average value): -8140 ^a K
Tm ([4]; Δt 300 s, [ABD] 200 μM): 56 ± 1 °C
Ea/R ([4]; Δt 300 s, [ABD] 200 μM, pH 7): -8163 ± 6 K
Ea/R ([4]; Δt 300 s, [ABD] 400 μM, pH 7): -8110 ± 14 K
Tm [4, 8]: 56 ± 1 ^f °C
ΔHm [4, 8]: 123 ± 16 ^f kcal/mol and 112 ± 5 ^f kcal/mol
ΔHm ([4]; Δt 300 s, [ABD] 800 μM, ΔCp fixed at 3): 121 ± 4 kcal/mol
~kclose at Tm ([4]; Δt 300 s, [ABD] 1600 μM): ~0.04 s⁻¹
ΔHm ([4]; Δt 300 s, [ABD] 1600 μM, ΔCp fixed at 3): 117 ± 8 kcal/mol
Tm ([4]; Δt 600 s, [ABD] 200 μM): 56 ± 1 °C
Tm ([4]; Δt 600 s, [ABD] 400 μM): 56 ± 1 °C
ΔHm ([4]; Δt 600 s, [ABD] 800 μM, ΔCp fixed at 3): 128 ± 3 kcal/mol
Tm ([4]; Δt 600 s, [ABD] 1200 μM): 58 ± 1 °C
~kclose at Tm ([4]; Δt 600 s, [ABD] 1200 μM): ~0.04 s⁻¹
ΔHm ([4]; Δt 600 s, [ABD] 1200 μM, ΔCp fixed at 3): 125 ± 5 kcal/mol
Tm ([4]; Δt 600 s, [ABD] 1600 μM): 58 ± 1 °C
~kclose at Tm ([4]; Δt 600 s, [ABD] 1600 μM): ~0.04 s⁻¹
ΔHm ([4]; Δt 600 s, [ABD] 1600 μM, ΔCp fixed at 3): 121 ± 4 kcal/mol
